ChEMBL document CHEMBL3286322, “Synthesis and anti-cholinesterase activity of new 7-hydroxycoumarin derivatives” (Eur J Med Chem, 2014)
The source made the active and inactive calls. The rule behind the calls is not given here.

What was measured:
[1] = Antioxidant activity assessed as ferric ion reducing activity using fe3+-TPTZ measured per gram of protein by FRAP assay; assay type: functional
Summary of the method: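 Reducing power measured against a FRAP reagent prepared by mixing acetate buffer (pH 3.6), 10 mM TPTZ in 40 mM HCl, and 20 mM ferric chloride hexahydrate. Test compounds act as reductants, converting the ferric tripyridyl triazine complex to the blue ferrous form, which is read colorimetrically. The method follows Benzie and Strain.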

Cholinesterase = Cholinesterase (Equus caballus, UniProt P81908); assay: Inhibition of equine serum BChE using butyrylthiocholine iodide as substrate by spectrophotometer analysis
Summary of the method: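 Compound stocks were made in DMSO/ethanol (1:9) and diluted to final concentrations with 0.1 M potassium phosphate buffer, pH 8.0. IC50 values are mean ± SE of three independent experiments.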

Acetylcholinesterase [2] = target: T1, Acetylcholinesterase (Electrophorus electricus, UniProt O42275); assay: Inhibition of electric eel AChE using acetylthiocholine iodide as substrate by spectrophotometer analysis
[3] = Neuroprotective activity in rat PC12 cells assessed as inhibition H2O2-induced reduction of cell viability at 5 uM after 24 hrs by MTT assay; assay type: functional, cell-based; conditions: PC-12
Summary of the method: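 PC12 cells were differentiated in serum-free medium with NGF (50 ng/ml) for 5 days until neurite outgrowth appeared. Cells were preincubated with compound at 1, 5 or 10 for 3 h, then challenged with H2O2 (300). Viability is expressed relative to the H2O2-treated group.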

[4] = Cytotoxicity against rat PC12 cells at 1 to 10 uM; assay type: cell-based; conditions: pc-12, 10 µM
Acetylcholinesterase [5] = target: T1, Acetylcholinesterase; assay: Inhibition of electric eel AChE using acetylthiocholine as substrate by Lineweavere-Burk plot
Summary of the method: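 Compound stocks were made in DMSO/ethanol (1:9) and diluted in 0.1 M potassium phosphate buffer, pH 8.0. Initial AChE velocity was measured at inhibitor levels of 0, 0.64, 1.27 and 2.55 across varied acetylthiocholine concentrations. Inhibition type was read from a Lineweaver–Burk plot, and Ki was calculated from a secondary plot.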

[6] = Neuroprotective activity in rat PC12 cells assessed as inhibition H2O2-induced reduction of cell viability at 1 to 10 uM after 24 hrs by MTT assay; assay type: functional, cell-based; conditions: PC-12
Summary of the method: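 PC12 cells differentiated with NGF (50 ng/ml) in serum-free medium for 5 days, until neurite outgrowth was seen by microscopy. Cells were pre-incubated with compound at 1, 5 or 10 for 3 h, then exposed to H2O2 (300). Viability was expressed relative to the H2O2-only group. A reference compound was run at 5.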

Cholinesterase, sequence (P81908 whole entry): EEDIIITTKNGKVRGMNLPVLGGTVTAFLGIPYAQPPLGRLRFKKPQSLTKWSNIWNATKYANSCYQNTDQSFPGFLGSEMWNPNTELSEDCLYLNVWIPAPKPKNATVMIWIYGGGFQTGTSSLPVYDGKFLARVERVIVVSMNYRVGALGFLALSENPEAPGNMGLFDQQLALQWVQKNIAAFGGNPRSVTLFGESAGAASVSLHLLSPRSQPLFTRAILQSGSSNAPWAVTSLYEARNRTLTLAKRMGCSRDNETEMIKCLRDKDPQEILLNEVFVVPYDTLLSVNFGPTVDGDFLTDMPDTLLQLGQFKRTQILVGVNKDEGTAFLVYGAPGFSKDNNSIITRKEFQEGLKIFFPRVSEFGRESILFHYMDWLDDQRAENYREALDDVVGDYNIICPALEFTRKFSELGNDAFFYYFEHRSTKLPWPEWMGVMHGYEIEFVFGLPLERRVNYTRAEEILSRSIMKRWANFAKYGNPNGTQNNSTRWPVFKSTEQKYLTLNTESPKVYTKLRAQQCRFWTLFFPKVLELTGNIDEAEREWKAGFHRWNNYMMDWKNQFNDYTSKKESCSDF
T1 sequence (O42275 whole entry): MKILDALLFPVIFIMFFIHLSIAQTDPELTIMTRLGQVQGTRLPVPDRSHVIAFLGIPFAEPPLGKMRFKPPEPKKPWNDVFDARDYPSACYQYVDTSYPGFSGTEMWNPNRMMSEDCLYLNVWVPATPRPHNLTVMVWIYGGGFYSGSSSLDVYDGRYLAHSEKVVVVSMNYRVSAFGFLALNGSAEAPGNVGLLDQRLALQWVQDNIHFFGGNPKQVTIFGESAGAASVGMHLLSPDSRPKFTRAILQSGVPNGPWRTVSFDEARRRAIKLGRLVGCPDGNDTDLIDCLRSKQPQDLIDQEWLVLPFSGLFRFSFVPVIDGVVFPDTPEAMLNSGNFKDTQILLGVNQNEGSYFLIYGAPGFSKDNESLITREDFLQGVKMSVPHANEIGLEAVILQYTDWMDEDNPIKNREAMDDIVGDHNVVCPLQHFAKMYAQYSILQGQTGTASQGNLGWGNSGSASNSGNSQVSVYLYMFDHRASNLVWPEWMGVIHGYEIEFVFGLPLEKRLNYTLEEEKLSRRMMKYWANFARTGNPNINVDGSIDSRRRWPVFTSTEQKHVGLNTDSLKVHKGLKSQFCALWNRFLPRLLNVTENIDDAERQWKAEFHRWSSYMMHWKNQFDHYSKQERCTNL

Row | SMILES | Activity [1] [µmol] | IC50 (Cholinesterase) [µM] | IC50 (Acetylcholinesterase [2]) [µM] | Activity [3] | Activity [4] | Ki (Acetylcholinesterase [5]) [µM] | Activity [6]
1 | O=C(COc1ccc2ccc(=O)oc2c1)N1CCN(c2ccccc2)CC1 | 1.94 | 50 | 33 | – | – | – | –
2 | O=C(CCCOc1ccc2ccc(=O)oc2c1)N1CCC(Cc2ccccc2)CC1 | 1.61 | 387 | 6.9 | – | – | – | –
3 | O=C(CCCOc1ccc2ccc(=O)oc2c1)N1CCN(c2ccc(Cl)c(Cl)c2)CC1 | 0.78 | 80 | 26 | – | – | – | –
4 | Cc1cc(=O)oc2cc(OCCCC(=O)N3CCN(c4ccccc4O)CC3)ccc12 | 2.01 | 184 | 6.2 | – | – | – | –
5 | O=C(COc1ccc2ccc(=O)oc2c1)N1CCN(c2ccc(Cl)c(Cl)c2)CC1 | 2.01 | 120 | 26.8 | – | – | – | –
6 | Cc1cc(=O)oc2cc(OCCCC(=O)N3CCN(c4ccccc4F)CC3)ccc12 | 0.1 | 29 | 16.4 | – | – | – | –
7 | O=c1c(O)c(-c2ccc(O)c(O)c2)oc2cc(O)cc(O)c12 | 10.8 | – | – | Active | – | – | –
8 | Cc1cc(=O)oc2cc(OCCCC(=O)N3CCN(c4ccc(F)cc4)CC3)ccc12 | 0.08 | 24 | 41.6 | – | – | – | –
9 | O=C(CCCOc1ccc2ccc(=O)oc2c1)N1CCC(O)(c2ccc(Br)cc2)CC1 | 0.03 | 180 | 73 | – | – | – | –
10 | O=C(CCCOc1ccc2ccc(=O)oc2c1)N1CCN(c2ccccc2)CC1 | 1.13 | 120 | 3.43 | – | – | – | –
11 | O=C(CCCOc1ccc2ccc(=O)oc2c1)N1CCN(c2ccc(F)cc2)CC1 | 1.37 | 75 | 50 | – | – | – | –
12 | Cc1cc(=O)oc2cc(OCCCC(=O)N3CCN(c4ccc(Cl)c(Cl)c4)CC3)ccc12 | 0.05 | 250 | 4.38 | – | – | – | –
13 | O=C(CCCOc1ccc2ccc(=O)oc2c1)N1CCN(c2ccccc2F)CC1 | 0.15 | 15 | 6.9 | – | – | – | –
14 | COc1ccc(CCNC(=O)COc2ccc3ccc(=O)oc3c2)cc1OC | 5.43 | 163 | 74 | – | – | – | –
15 | O=C1O[C@H]([C@@H](O)CO)C(O)=C1O | 7.26 | – | – | – | – | – | –
16 | O=C(CCCOc1ccc2ccc(=O)oc2c1)N1CCN(c2ccccc2O)CC1 | 2.82 | 280 | 7 | – | – | – | –
17 | Cc1cc(=O)oc2cc(OCCCC(=O)N3CCC(O)(c4ccc(Br)cc4)CC3)ccc12 | 0.06 | 141 | 34.6 | – | – | – | –
18 | O=C(COc1ccc2ccc(=O)oc2c1)N1CCN(c2ccccc2F)CC1 | 0.07 | 86 | 34.5 | – | – | – | –
19 | O=C(COc1ccc2ccc(=O)oc2c1)N1CCC(Cc2ccccc2)CC1 | 0.05 | 46 | 9.8 | – | – | – | –
20 | O=C(COc1ccc2ccc(=O)oc2c1)NC1CCN(Cc2ccccc2)CC1 | 0.06 | 42 | 1.6 | – | Non-toxic | 1.32 | Active
21 | Cc1cc(=O)oc2cc(OCCCC(=O)N3CCN(c4ccccc4)CC3)ccc12 | 0.07 | 68 | 20.8 | – | – | – | –
